Test results reported in ChEMBL document CHEMBL4145461, “Novel non-sulfonamide 5-HT6 receptor partial inverse agonist in a group of imidazo[4,5-b]pyridines with cognition enhancing properties” (Eur J Med Chem, 2018).

Legend:
[1] = molecular target: T1, alpha-1 adrenergic receptor (Rattus norvegicus, UniProt P15823+P23944+P43140); assay: Displacement of [3H]prazosin from rat brain alpha-1 adrenergic receptor at 1 uM after 60 mins by scintillation counting relative to control; conditions: rat brain alpha-1 adrenergic receptor preparation, probe [3H]prazosin
T1 sequence (P15823 whole entry): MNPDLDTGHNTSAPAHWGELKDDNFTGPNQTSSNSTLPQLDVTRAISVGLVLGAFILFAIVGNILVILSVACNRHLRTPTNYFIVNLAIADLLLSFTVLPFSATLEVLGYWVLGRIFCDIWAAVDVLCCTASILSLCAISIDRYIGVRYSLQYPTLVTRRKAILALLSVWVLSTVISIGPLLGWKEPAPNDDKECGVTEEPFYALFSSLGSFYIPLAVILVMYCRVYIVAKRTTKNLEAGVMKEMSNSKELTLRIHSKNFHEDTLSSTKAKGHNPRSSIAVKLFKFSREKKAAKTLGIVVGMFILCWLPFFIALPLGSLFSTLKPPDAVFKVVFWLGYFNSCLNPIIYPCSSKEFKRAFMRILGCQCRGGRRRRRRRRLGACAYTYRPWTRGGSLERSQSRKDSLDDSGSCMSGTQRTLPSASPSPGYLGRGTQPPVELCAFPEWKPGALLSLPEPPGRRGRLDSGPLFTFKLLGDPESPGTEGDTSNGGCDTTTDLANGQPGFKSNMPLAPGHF
T1 sequence (P23944 whole entry): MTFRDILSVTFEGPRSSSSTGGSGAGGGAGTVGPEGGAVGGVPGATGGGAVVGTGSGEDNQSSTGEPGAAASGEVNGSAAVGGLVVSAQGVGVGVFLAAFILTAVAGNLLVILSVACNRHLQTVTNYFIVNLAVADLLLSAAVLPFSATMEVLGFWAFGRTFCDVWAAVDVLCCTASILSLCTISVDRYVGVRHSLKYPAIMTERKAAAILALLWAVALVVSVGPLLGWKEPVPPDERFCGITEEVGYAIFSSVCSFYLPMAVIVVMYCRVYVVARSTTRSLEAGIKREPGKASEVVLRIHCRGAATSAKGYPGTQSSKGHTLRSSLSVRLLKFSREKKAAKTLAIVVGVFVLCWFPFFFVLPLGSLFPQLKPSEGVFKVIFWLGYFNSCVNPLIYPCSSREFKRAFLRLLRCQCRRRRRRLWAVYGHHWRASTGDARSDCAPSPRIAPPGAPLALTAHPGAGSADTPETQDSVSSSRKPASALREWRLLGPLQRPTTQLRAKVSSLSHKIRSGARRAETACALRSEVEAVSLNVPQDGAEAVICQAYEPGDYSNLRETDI
T1 sequence (P43140 whole entry): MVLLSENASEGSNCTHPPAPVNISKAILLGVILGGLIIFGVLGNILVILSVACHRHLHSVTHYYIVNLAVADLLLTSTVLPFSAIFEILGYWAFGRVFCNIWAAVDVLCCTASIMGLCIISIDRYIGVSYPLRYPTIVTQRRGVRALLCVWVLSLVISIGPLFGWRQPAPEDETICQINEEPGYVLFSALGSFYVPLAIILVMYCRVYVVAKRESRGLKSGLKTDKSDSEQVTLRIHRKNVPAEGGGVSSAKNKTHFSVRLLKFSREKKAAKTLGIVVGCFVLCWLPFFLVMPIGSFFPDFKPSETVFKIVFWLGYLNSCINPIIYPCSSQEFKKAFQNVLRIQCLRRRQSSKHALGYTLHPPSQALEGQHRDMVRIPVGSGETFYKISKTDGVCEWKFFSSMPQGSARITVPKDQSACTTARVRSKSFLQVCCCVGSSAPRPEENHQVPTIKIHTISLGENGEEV

[2] = molecular target: Histamine H1 receptor (Homo sapiens) (UniProt P35367); assay: Displacement of [3H]pyrilamine from recombinant human histamine H1 receptor at 1 uM after 60 mins by scintillation counting relative to control
Chain of Histamine H1 receptor (Homo sapiens) (P35367 whole entry): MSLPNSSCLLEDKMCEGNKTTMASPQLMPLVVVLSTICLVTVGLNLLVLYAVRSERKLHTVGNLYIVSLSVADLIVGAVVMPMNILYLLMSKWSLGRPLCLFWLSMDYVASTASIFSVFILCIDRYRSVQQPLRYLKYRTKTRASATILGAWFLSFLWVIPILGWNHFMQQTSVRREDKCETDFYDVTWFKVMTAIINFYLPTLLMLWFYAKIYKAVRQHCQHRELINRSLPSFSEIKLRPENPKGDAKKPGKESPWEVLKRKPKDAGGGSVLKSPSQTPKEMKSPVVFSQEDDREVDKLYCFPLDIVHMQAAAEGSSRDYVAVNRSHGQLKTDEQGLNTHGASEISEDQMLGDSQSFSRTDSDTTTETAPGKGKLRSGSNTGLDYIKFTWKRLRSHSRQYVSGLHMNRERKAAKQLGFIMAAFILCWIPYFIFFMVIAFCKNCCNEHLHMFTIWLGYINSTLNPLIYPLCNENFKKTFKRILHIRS

[3] = Cmax in Wistar rat at 10 mg/kg, po administered as single dose by LC/MS analysis; type: ADME, organism-based; set-up: dose 10 mg/kg, route oral; conditions: in vivo
In short: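 Male Wistar rats (229–272 g), fasted 16 h before and 4 h after dosing, given 10 mg/kg orally in water. Four rats per time point at 15 min, 30 min, 1, 2, 4 and 8 h. Plasma (K3EDTA) and brain homogenate collected and analysed by LC-MS/MS.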

SMILES: CCc1nc2c(N3CCNCC3)ccnc2n1Cc1cccc(F)c1
- inhibition at 1 h, 1 µM [1]: 0.2%
- inhibition [2]: -4.9%
- Cmax [3]: 140 ng/mL
